RGS4 block = inhibitors of human RGS4; P49798; HEK293 M3R/RGS4 inducible, Fluo-4 calcium flux; stronger effect = higher value; triggered by carbachol at its EC20; B-score at 10 µM; 0.45% of 310,000 active; AID 463165;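 active means B-score, a plate-corrected calcium signal, over three deviations above library mean, with baseline fluorescence within five deviations of library mean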;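 further: RGS4 expression induced by doxycycline in cells with stable M3 receptor; B-score is computed from the integrated fluorescence ratio over baseline after carbachol; higher B-score means a larger calcium signal and so more RGS4 inhibition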
Target sequence (P49798 whole entry, looked up): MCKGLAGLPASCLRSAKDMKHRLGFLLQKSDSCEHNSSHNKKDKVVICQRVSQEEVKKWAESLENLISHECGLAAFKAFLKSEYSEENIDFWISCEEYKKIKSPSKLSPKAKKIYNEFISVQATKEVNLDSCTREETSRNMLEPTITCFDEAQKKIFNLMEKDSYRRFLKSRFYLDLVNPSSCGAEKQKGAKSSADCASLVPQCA
RGS4 pot = RGS4 potentiation or activation. HEK293 M3R/inducible RGS4, carbachol calcium flux Fluo4; stronger effect = lower value. B-score at 10 µM. 0.92% of 310,000 active;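 active means B-score of the integrated calcium signal more than 4 SD below the library mean, with starting fluorescence not abnormally high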;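 further: negative B-score means reduced calcium response which marks RGS4 activation or potentiation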
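test system = HEK293 cells with stable M3R and inducible RGS4 | schedule = recording 10 s baseline at 1 Hz, 100 s post-agonist | technique = Fluo4-AM (2 µM) calcium-flux fluorescence, kinetic read | measure = Agonist-evoked peak-minus-minimum fluorescence over baseline, integrated ratio, B score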
MrgX1 antag = blocks BAM8-22 activation of human MrgX1 receptor | B-score at 10 µM | MRGX1-HEK293 calcium flux, Fluo-4, BAM8-22 antagonism; stronger effect = lower value | Q96LB2 | 1.3% of 310,000 active;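 active means calcium-response B-score plate-corrected more than 3 library SD below zero, starting fluorescence within 5 deviations, no agonist response on first addition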;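 further: peak minus trough fluorescence over baseline after final BAM8-22 challenge near maximal dose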
Target sequence (Q96LB2 whole entry, looked up): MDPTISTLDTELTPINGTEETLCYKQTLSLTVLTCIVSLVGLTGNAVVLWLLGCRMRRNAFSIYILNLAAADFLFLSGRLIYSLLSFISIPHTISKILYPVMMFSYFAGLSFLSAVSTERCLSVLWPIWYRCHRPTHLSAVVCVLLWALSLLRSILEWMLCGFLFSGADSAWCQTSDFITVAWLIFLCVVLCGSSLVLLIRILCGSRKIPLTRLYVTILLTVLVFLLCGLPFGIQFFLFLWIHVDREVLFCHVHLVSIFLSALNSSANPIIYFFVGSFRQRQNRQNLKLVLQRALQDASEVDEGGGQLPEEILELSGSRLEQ
PHOSPHO1 block = inhibitors of human PHOSPHO1 phosphatase. AID 1565. recombinant PHOSPHO1, absorbance phosphatase assay. 1.1% of 290,000 active. inhibition, % at 13.3 µM; in the data active means inhibition above about 60%
Target sequence (Q8TCT1 whole entry, looked up): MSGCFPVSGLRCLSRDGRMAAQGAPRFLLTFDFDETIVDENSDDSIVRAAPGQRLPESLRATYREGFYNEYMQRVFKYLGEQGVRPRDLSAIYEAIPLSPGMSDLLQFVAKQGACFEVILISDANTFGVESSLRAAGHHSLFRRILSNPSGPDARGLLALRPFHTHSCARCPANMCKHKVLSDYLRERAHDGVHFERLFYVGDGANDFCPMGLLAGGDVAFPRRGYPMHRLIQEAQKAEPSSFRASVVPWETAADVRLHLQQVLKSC
MrgX1 agonist = agonists of human MrgX1 receptor. Q96LB2. MrgX1-HEK293 cells, Fluo-4 calcium fluorescence, agonist mode; stronger effect = higher value. B-score at 10 µM. 0.44% of 310,000 active;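 active means calcium response B-score plate-corrected fluorescence ratio at least 3 library SD, with starting fluorescence B-score inside 5 SD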
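Test system: HEK293 cells stably expressing human MrgX1 receptor; Input: fifteen thousand cells per well; Dosing: compound delivered in addition one of three; Schedule: overnight seeding, then 1 h dark dye loading; Technique: Fluo-4 NW calcium fluorescence; Measure: B-scored fluorescence response ratio; Controls: positive and negative controls per plate.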
MrgX1 allo act = allosterically activates human MrgX1 receptor signaling; MrgX1-HEK293, Fluo-4 calcium flux, FDSS; stronger effect = higher value; B-score at 10 µM; 0.63% of 310,000 active; AID 588675;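 active means plate-corrected calcium response at least 3 library SD above typical, normal starting fluorescence, not activating the receptor alone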;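 further: compound read alongside a low EC10 to EC30 dose of BAM8-22 agonist; peak minus trough fluorescence over baseline measured at the second addition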
MrgX1 antag conf = confirmation of human MrgX1 receptor antagonists | shares compounds with MrgX1 antag | MrgX1-HEK293, BAM8-22 calcium flux, Fluo-4; stronger effect = lower value | remaining BAM8-22 calcium response % of control (stronger effect = lower value), % at 10 µM | 19% of 2,300 active;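 active means remaining agonist calcium response no higher than 100% minus 3 SD of agonist-only control wells, with starting fluorescence near control levels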;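 further: agonist BAM8-22 given at a near maximal EC90 to ECmax level; peak minus minimum fluorescence divided by baseline after agonist addition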
HEK293 Ca flux = MrgX1 antagonist counter-screen hit in parental HEK293 cells; AID 624111; Fluo-4 calcium fluorescence, FDSS; 2% of 4,000 active; fluorescence ratio F(max-min)/F0 at 10 µM; shares compounds with MrgX1 antag;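 active means duplicate-averaged calcium fluorescence ratio at least three times the standard deviation of buffer wells, a nonspecific response in parental cells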
HEK293 Ca counter = activity in parental HEK293 cells without MrgX1. shares compounds with MrgX1 antag. parental HEK293 calcium flux, Fluo-4 fluorescence ratio; stronger effect = higher value. fluorescence ratio F(max-min)/F0 at 10 µM. 0.4% of 4,000 active. AID 624114;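 active means calcium fluorescence ratio, averaged over duplicates, at least 3 SD of the buffer-well ratio, meaning a nonspecific response in receptor-free cells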;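 further: untransfected parental HEK293 lacking MrgX1 used as counterscreen for MrgX1 allosteric activators; fluorescence change taken during the second addition on a kinetic imager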
HEK293 Ca cntr2 = counter-screen for MrgX1 activators: effect in parental HEK293 cells. shares compounds with MrgX1 antag. Fluo-4 calcium fluorescence (FDSS); stronger effect = higher value. AID 624115. 8.7% of 4,000 active. fluorescence ratio F(max-min)/F0 at 10 µM;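 active means calcium fluorescence ratio at least three times the spread of buffer wells, meaning a non-specific response in parental cells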
Each line names hits and unclear results; the compound was inactive in the other large screens (follow-up assays come after a bar, where shown). A selection: hits, their analogues and other compounds. The true share with any hit is near 4.5%.

CCOC(=O)C1=C(COC(=O)C2CC(=O)N(c3ccc(C)cc3)C2)NC(=O)NC1C (stereo not drawn)	MrgX1 antag -5.77 (no result: PHOSPHO1 block) | MrgX1 antag conf inactive | HEK293 Ca flux inactive | HEK293 Ca counter inactive | HEK293 Ca cntr2 inactive
Cc1ccc(S(=O)(=O)N(C)C)cc1NC(=O)Cn1c(CN2CCOCC2)nc2ccccc2c1=O	MrgX1 antag -4.95 | MrgX1 antag conf inactive | HEK293 Ca flux inactive | HEK293 Ca counter inactive | HEK293 Ca cntr2 inactive
Cc1ccccc1CNS(=O)(=O)c1ccc2c(c1)OCCO2	MrgX1 antag -4.67 | MrgX1 antag conf inactive | HEK293 Ca flux inactive | HEK293 Ca counter inactive | HEK293 Ca cntr2 inactive
Cc1cc(N2C(=O)C(O)=C(C(=O)c3cccs3)C2c2ccc(F)cc2)no1 (stereo not drawn)	none
Cc1ccn2c(CNCCn3cccn3)c(C(=O)N3CCCCCC3)nc2c1	MrgX1 antag -7.5 | MrgX1 antag conf inactive | HEK293 Ca flux inactive | HEK293 Ca counter inactive | HEK293 Ca cntr2 inactive
COc1ccc(CCNCc2ccc(OCC(=O)N3CCCCC3)c(OC)c2)cc1OC	none
CCOc1ccc(N(CC)C(=O)Cc2c(C(=O)O)n(C)c3ccccc23)cc1	none
O=C(CCCn1c(SCc2cccc(F)c2)nc2ccccc2c1=O)NCC1CCCO1 (stereo not drawn)	MrgX1 antag -5.2 | MrgX1 antag conf inactive | HEK293 Ca flux inactive | HEK293 Ca counter inactive | HEK293 Ca cntr2 inactive
Cc1[nH]c2ccc(C(=O)O)cc2c1C	MrgX1 antag -8.6 | MrgX1 antag conf inactive | HEK293 Ca flux inactive | HEK293 Ca counter inactive | HEK293 Ca cntr2 inactive
COc1ccc(-c2nnc3n2CCCCC3)cc1OC	none
COC(=O)c1cn(NC(=O)/C=C/c2ccc(OC)c(OC)c2)c(=O)c2ccccc12	none
CC1c2[nH]c3ccccc3c2CCN1C(=O)Nc1ccccc1 (stereo not drawn)	MrgX1 antag -7.52 | MrgX1 antag conf inactive | HEK293 Ca flux inactive | HEK293 Ca counter inactive | HEK293 Ca cntr2 inactive
CCOC(=O)C1CCCN(S(=O)(=O)c2nc3nc(C)cc(C)n3n2)C1 (stereo not drawn)	MrgX1 antag -5.8 | MrgX1 antag conf inactive | HEK293 Ca flux inactive | HEK293 Ca counter inactive | HEK293 Ca cntr2 inactive
Cc1onc(-c2c(F)cccc2Cl)c1C(=O)Nc1nnc(C(F)(F)F)s1	MrgX1 antag -5.08 | MrgX1 antag conf 85.4% | HEK293 Ca flux inactive | HEK293 Ca counter inactive | HEK293 Ca cntr2 inactive
O=C(CN(Cc1ccc(Cl)cc1)C(=O)CNS(=O)(=O)c1ccc(F)cc1)NCC1CCCO1 (stereo not drawn)	none
Cc1c(Cl)cccc1NC(=S)N1CCN(C(=O)C2CCCO2)CC1 (stereo not drawn)	none
Cc1nc2sc(C(c3ccco3)N3CCC(C)CC3)c(O)n2n1 (stereo not drawn)	MrgX1 antag -5.24 | MrgX1 antag conf inactive | HEK293 Ca flux inactive | HEK293 Ca counter inactive | HEK293 Ca cntr2 inactive
CC(C)n1c(NCc2cc(Cl)ccc2O)nc2ccccc21	MrgX1 antag -7.07 | MrgX1 antag conf inactive | HEK293 Ca flux inactive | HEK293 Ca counter inactive | HEK293 Ca cntr2 inactive
Cc1ccc2c(c1)NC(=O)C(CC(=O)NCCCN1CCCCC1C)O2 (stereo not drawn)	none
Nc1ccccc1-n1cccc1	none
CC1(C)CC(=O)c2sc(NC(=O)c3ccco3)nc2C1	none
O=C(c1ccncc1)c1ccc(N2CCN(C3CC(=O)N(Cc4ccccc4)C3=O)CC2)cc1 (stereo not drawn)	none
CCC(C)(C)n1nnnc1C(c1ccccn1)N1CCN(c2cccc(OC)c2)CC1 (stereo not drawn)	none
O=C(Cn1cc2c(n1)CCCC2)N1CCc2ccccc21	MrgX1 antag -7.1 | MrgX1 antag conf inactive | HEK293 Ca flux inactive | HEK293 Ca counter inactive | HEK293 Ca cntr2 inactive
O=C(/C=C1\SC(=O)NC1=O)Nc1ccc(C(=O)O)cc1	MrgX1 antag -10.4 | MrgX1 antag conf inactive | HEK293 Ca flux inactive | HEK293 Ca counter inactive | HEK293 Ca cntr2 inactive
CCn1nnc2cc(C(=O)Nc3cc(OC)cc(OC)c3)ccc21	MrgX1 antag -8.75 (no result: PHOSPHO1 block) | MrgX1 antag conf inactive | HEK293 Ca flux inactive | HEK293 Ca counter inactive | HEK293 Ca cntr2 inactive
Cc1cccc(COc2coc(CN3CCN(C(=O)c4ccco4)CC3)cc2=O)c1	none (no result: PHOSPHO1 block)
O=C1c2ccccc2C(Nc2ccc(S(=O)(=O)N3CCCCC3)cc2)N1Cc1ccco1 (stereo not drawn)	MrgX1 antag -7.85 | MrgX1 antag conf inactive | HEK293 Ca flux inactive | HEK293 Ca counter inactive | HEK293 Ca cntr2 inactive
COC(=O)CSC1=C(C#N)C(c2ccc(C)cc2)C2=C(CCCC2=O)N1 (stereo not drawn)	none
CC(=O)c1cc(C#N)c(N2CCOCC2)nc1C	MrgX1 antag -4.6 | MrgX1 antag conf inactive | HEK293 Ca flux inactive | HEK293 Ca counter inactive | HEK293 Ca cntr2 inactive
CN1CCN(C(=O)CSc2nc(-c3cccs3)cc(-c3cccs3)c2C#N)CC1	none
CC(=O)c1sc(-c2ccc(Cl)cc2)cc1N	none
CCc1cccc(CC)c1-n1c(SCC(=O)N2CCc3ccccc3C2)nnc1-c1cccnc1	MrgX1 antag -7.8 | MrgX1 antag conf inactive | HEK293 Ca flux inactive | HEK293 Ca counter inactive | HEK293 Ca cntr2 inactive
CCN=C1SC(C(=O)Nc2cc(Cl)cc(Cl)c2)CC(=O)N1CC (stereo not drawn)	MrgX1 antag -5.27 | MrgX1 antag conf inactive | HEK293 Ca flux inactive | HEK293 Ca counter inactive | HEK293 Ca cntr2 inactive
COc1ccc(C(=O)NCC(=O)OCC(=O)Nc2sccc2C#N)cc1OC	MrgX1 antag -4.6 | MrgX1 antag conf inactive | HEK293 Ca flux inactive | HEK293 Ca counter inactive | HEK293 Ca cntr2 inactive
Cc1cc(-c2nnc3n2CCCCC3)c(C)n1-c1ccccc1	MrgX1 antag -4.7 | MrgX1 antag conf inactive | HEK293 Ca flux inactive | HEK293 Ca counter inactive | HEK293 Ca cntr2 inactive
CCOC(=O)CCSc1nc(C)cc(C(F)(F)F)c1C#N	none
Cc1cc(N2CCN(c3ccccc3)CC2)nc(-c2ccccc2)n1	none
COc1ccc(C2CC(=O)N3CN(Cc4ccco4)CSC3=C2C#N)cc1 (stereo not drawn)	none
